Results taken from ChEMBL document CHEMBL4190359, “Synthesis and Investigation of S-Substituted 2-Mercaptobenzoimidazoles as Inhibitors of Hedgehog Signaling” (ACS Med Chem Lett, 2017).
Calls of active or inactive are those of the source. The calls are words filed in the database; no cut-off is given here.

Assays:
[1] = Inhibition of Hedgehog signaling in mouse Shh Light2 cells assessed as reduction in purmorphamine-induced Gli mediated transcriptional activity pretreated for 1 hr followed by purmorphamine addition measured after 48 hrs by luciferase reporter gene assay; type: cell-based
[2] = Cytotoxicity against mouse C3H10T1/2 cells assessed as cell viability by CellTiter-Glo assay; type: cell-based, C3H 10T1/2; design: concentration or dose not given beside the values; conditions: read-out: Activity
[3] = (§1) Inhibition of Hedgehog signaling pathway in mouse C3H10T1/2 cells assessed as reduction in purmorphamine-induced increase in alkaline phosphatase level using CDP-star as substrate pretreated for 1 hr followed by purmorphamine addition measured after 5 days by luminescence assay; type: cell-based
Procedure, shortened: (§2)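 Osteogenesis assay in multipotent C3H/10T1/2 mesenchymal progenitor cells; differentiation to osteoblasts driven by SMO agonist purmorphamine; read-out is induced alkaline phosphatase expression; IC50 derived from reduction of this signal.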

[4] = Cytotoxicity against mouse Shh Light2 cells assessed as cell viability by CellTiter Glo assay; type: cell-based, Shh Light II; design: concentration or dose not given beside the values; conditions: read-out: Activity
[5] = molecular target: T1, Alkaline phosphatase, tissue-nonspecific isozyme (Homo sapiens) (UniProt P05186); assay: Inhibition of recombinant human C-terminal His6-tagged alkaline phosphate activity (Leu18 to Ser502 residues) using CDP-star as substrate pretreated for 30 mins followed by substrate addition measured after 60 mins by luminescence assay
T1 sequence (whole entry): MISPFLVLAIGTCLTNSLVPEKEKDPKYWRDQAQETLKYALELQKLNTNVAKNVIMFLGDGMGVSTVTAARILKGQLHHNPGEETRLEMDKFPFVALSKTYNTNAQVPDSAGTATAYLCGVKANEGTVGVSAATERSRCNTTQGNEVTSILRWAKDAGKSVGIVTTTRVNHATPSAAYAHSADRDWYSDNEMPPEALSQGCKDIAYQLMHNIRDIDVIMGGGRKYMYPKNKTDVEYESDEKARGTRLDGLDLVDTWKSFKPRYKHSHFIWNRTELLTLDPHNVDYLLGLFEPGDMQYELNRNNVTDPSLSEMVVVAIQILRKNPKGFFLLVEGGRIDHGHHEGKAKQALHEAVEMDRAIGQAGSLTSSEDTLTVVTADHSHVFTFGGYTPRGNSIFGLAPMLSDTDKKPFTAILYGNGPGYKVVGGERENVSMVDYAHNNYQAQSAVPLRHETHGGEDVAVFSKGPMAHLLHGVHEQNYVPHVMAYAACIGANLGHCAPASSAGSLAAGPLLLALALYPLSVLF

Mus musculus = species: Mus musculus; assay: as §1; type: cell-based; procedure, shortened: as §2
C3H 10T1/2 = assay: Cytotoxicity against mouse C3H10T1/2 cells by CellTiter-Glo assay; type: cell-based
Shh Light II = assay: Cytotoxicity against mouse Shh Light2 cells by CellTiter Glo assay; type: cell-based
Homo sapiens = species: Homo sapiens; assay: Inhibition of Hedgehog signaling pathway (unknown origin); conditions: concentration not given here
[6] = Mus musculus, Shh Light2, read-out: IC50
[7] = Mus musculus, C3H 10T1/2, read-out: IC50

Row | SMILES | IC50 [1] | IC50 [3] | inhibition [5] | IC50 [1, 6] | IC50 [3, 7] | inhibition (Homo sapiens) | viability [2] | viability [4] | inhibition (Mus musculus) | IC50 (C3H 10T1/2) | IC50 (Shh Light II)
1 | COC(=O)c1cccc(OCCSc2nc3ccccc3[nH]2)c1 | Not Active | Not Active | inactive |  |  |  | > 80% | > 80% |  |  | 
2 | Cc1cccc(OCCCSc2nc3ccccc3[nH]2)c1 |  | Not Active | inactive |  |  |  | > 80% |  |  |  | 
3 | c1ccc(-c2ccc(OCCSc3nc4ccccc4[nH]3)cc2)cc1 |  | Not Active | inactive |  |  |  | > 80% |  |  |  | 
4 | Cc1ccc(OCCSc2nc3ccccc3[nH]2)c([N+](=O)[O-])c1 |  | Not Active | inactive |  |  |  | > 80% |  |  |  | 
5 | CC(C)c1ccccc1OCCSc1nc2ccccc2[nH]1 |  |  | inactive |  | > 10 µM |  | > 80% |  |  |  | 
6 | Cc1ccc2nc(NCCOc3c(C)cccc3C)sc2c1 |  |  | inactive |  | > 10 µM |  | > 80% |  |  |  | 
7 | c1ccc2cc(OCCSc3nc4ccccc4[nH]3)ccc2c1 |  |  | inactive | 7.29 µM | 4.49 µM |  | > 80% | > 80% |  |  | 
8 | COc1ccc(SCCSc2nc3ccccc3[nH]2)cc1 |  |  | inactive | 3.55 µM | 5.63 µM |  | > 80% | > 80% |  |  | 
9 | Clc1cc(Cl)c(SCCSc2nc3ccccc3[nH]2)cc1Cl |  |  | inactive |  | 5.71 µM |  | > 80% |  |  |  | 
10 | Cc1ccc(C)c(OCCSc2nc3ccccc3[nH]2)c1 |  |  | inactive |  | 6.41 µM |  | > 80% |  |  |  | 
11 | Cc1cccc(C)c1OCCCSc1nc2ccccc2[nH]1 |  |  | inactive | 4.12 µM | 5.6 µM |  | > 80% | > 80% |  |  | 
12 | CC(C)c1cccc(OCCSc2nc3ccccc3[nH]2)c1 |  |  | inactive |  | 9.17 µM |  | > 80% |  |  |  | 
13 | Cc1ccc(OCCCSc2nc3ccccc3[nH]2)cc1 |  |  | inactive |  | 6.29 µM |  | > 80% |  |  |  | 
14 | CCOC(=O)CCCn1c(SCCOc2c(F)cccc2F)nc2ccccc21 |  |  |  |  |  | 12% |  |  |  |  | 
15 | Cc1ccc2nc(NCCOc3ccccc3)sc2c1 |  | Not Active | inactive |  |  |  | > 80% |  |  |  | 

Further compounds by falling IC50 [3, 7], results first:

Row | IC50 [1] | IC50 [3] | inhibition [5] | IC50 [1, 6] | IC50 [3, 7] | inhibition (Homo sapiens) | SMILES | viability [2] | viability [4] | inhibition (Mus musculus) | IC50 (C3H 10T1/2) | IC50 (Shh Light II)
16 |  |  | inactive | 6.49 µM | 4.47 µM |  | O=[N+]([O-])c1cccc(OCCSc2nc3ccccc3[nH]2)c1 | > 80% | > 80% |  |  | 
17 |  |  | inactive | 6.93 µM | 4.26 µM |  | Cc1ccccc1OCCSc1nc2ccccc2[nH]1 | > 80% | > 80% |  |  | 
18 |  |  | inactive | 3.48 µM | 3.06 µM |  | Cc1cccc(SCCSc2nc3ccccc3[nH]2)c1 | > 80% | > 80% |  |  | 
19 |  |  | inactive |  | 2.9 µM |  | Cc1ccc(C)c(OCCSc2nc3ccccc3[nH]2)c1C | > 80% |  |  |  | 
20 |  |  | inactive | > 10 µM | 2.85 µM |  | Clc1ccc(SCCCSc2nc3ccccc3[nH]2)cc1 | > 80% | > 80% |  |  | 
21 |  |  | inactive |  | 2.61 µM |  | COc1ccccc1OCCSc1nc2ccccc2[nH]1 | > 80% |  |  |  | 
22 |  |  | inactive | 7.89 µM | 2.57 µM |  | Cc1cc(OCCSc2nc3ccccc3[nH]2)ccc1Cl | > 80% | > 80% |  |  | 
23 |  |  | inactive |  | 2.32 µM |  | Fc1ccccc1OCCSc1nc2ccccc2[nH]1 | > 80% |  |  |  | 
24 |  |  | inactive | 8.12 µM | 2.23 µM |  | Oc1ccc(OCCSc2nc3ccccc3[nH]2)cc1 |  |  |  | 7.12 µM | 7.7 µM
25 |  |  | inactive | 8.92 µM | 2.22 µM |  | c1ccc(OCCSc2nc3ccccc3[nH]2)cc1 | > 80% | > 80% |  |  | 
26 |  |  | inactive | 5.11 µM | 2.08 µM |  | Cc1cccc(OCCSc2nc3ccccc3[nH]2)c1 | > 80% | > 80% |  |  | 
27 |  |  | inactive | 3.16 µM | 1.76 µM |  | Cc1cccc(C)c1OCCSc1nc2ccccc2[nH]1 | > 80% | > 80% | Dose-dependent effect |  | 
28 |  |  | inactive | 0.98 µM | 0.14 µM |  | CS(=O)(=O)c1ccc(C(=O)Nc2ccc(Cl)c(-c3ccccn3)c2)c(Cl)c1 [VISMODEGIB] | > 80% | > 80% |  |  | 
